In ChEMBL document CHEMBL1147666, “Fluorinated amphiphilic amino acid derivatives as antioxidant carriers: a new class of protective agents” (J Med Chem, 2006):

How the values were obtained:
Rotifers [1] = experiment: Viability of rotifers against hydrogen peroxide toxicity at 10 uM; type: organism-based; conditions: Rotifera; read-out: Activity
Method in brief: (§1)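 Whole rotifers of defined, uniform age from one stock culture; standardized viability assay. Animals exposed 24 h to oxidotoxin (hydrogen peroxide or doxorubicin) at 200 µM together with antioxidant at 10 µM. Vehicle-only controls run in parallel. Read-out is % viable organisms, mean ± SEM, N = 10; ANOVA with Bonferroni t-test vs vehicle.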

Mixed cortical cells [2] = experiment: Inhibition of peroxynitrite-induced death of mixed cortical cells of E15 Sprague-Dawley rat embryo at 10 uM; type: functional; conditions: Mixed cortical cell
Method in brief: (§2)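 Primary mixed cortical cultures from E15 Sprague-Dawley rat embryos, exposed 24 h to oxidotoxin (hydrogen peroxide, peroxynitrite or doxorubicin, 200 µM) plus antioxidant at 10 µM. Cell death measured by trypan blue absorbance at 590 nm. Reported as % inhibition of trypan blue absorbance versus vehicle, mean ± SEM, N = 10.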

[3] = tested on: Radical scavenging activity; experiment: Radical reducing potency by ABTS cation radical reduction assay per 30 mins at […]; type: functional
Method in brief: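 ABTS cation radical reduction assay (modified Re et al.). Assay ABTS•+ 105 µM, test compound 0.5 mM final. Started by adding the test agent. Read every minute at 420 nm for 30 min. DMSO vehicle controls at 2.5% final. Output is reduced ABTS•+ in nmol/30 min, mean ± SEM, N = 10.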

Mixed cortical cells [4] = experiment: Inhibition of hydrogen peroxide-induced death of mixed cortical cells of E15 Sprague-Dawley rat embryo at 10 uM; type: functional; conditions: Mixed cortical cell; method in brief: as §2
Mixed cortical cells [5] = experiment: Inhibition of doxorubicin-induced death of mixed cortical cells of E15 Sprague-Dawley rat embryo at 10 uM; type: functional; conditions: Mixed cortical cell; method in brief: as §2
Rotifers [6] = experiment: Viability of rotifers against doxorubicin toxicity at 10 uM; type: organism-based; conditions: Rotifera; read-out: Activity; method in brief: as §1
[7] = tested on: Radical scavenging activity; experiment: Hydroxyl radical scavenging activity by ABTS competition assay per 30 mins at 1 umol/mL; type: functional
Method in brief: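 Fenton-initiated ABTS cation radical formation in distilled water adjusted to pH 5.0. Mix: ABTS 1 mM and FeSO4 0.5 mM (stock), test compound 1 mM in DMSO, 10% final DMSO in vehicle controls. Started by adding H2O2 10 mM (stock). Read at 420 nm every minute for 30 min. Output is quenched ABTS•+ in nmol/30 min, mean ± SEM, N = 10.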

O=C(O)CCCCC1CCSS1 (stereo not drawn) [LIPOIC ACID, ALPHA]
survival at 10 µM (Rotifers [1]): 14.1% | inhibition at 10 µM (Mixed cortical cells [2]): 13.1% | Activity [3]: 44.1 nM | inhibition at 10 µM (Mixed cortical cells [4]): 15.1% | inhibition at 10 µM (Mixed cortical cells [5]): 14.8% | survival at 10 µM (Rotifers [6]): 13.3%

O=C(O)CCc1c[nH]c2ccccc12
survival at 10 µM (Rotifers [1]): 67.9% | inhibition at 10 µM (Mixed cortical cells [2]): 83.8% | Activity [3]: 96.5 nM | inhibition at 10 µM (Mixed cortical cells [4]): 87.7% | Activity [7]: 95.7 nM | inhibition at 10 µM (Mixed cortical cells [5]): 76.1% | survival at 10 µM (Rotifers [6]): 53.8%

CC(C)(C)/[N+]([O-])=C/c1ccccc1
survival at 10 µM (Rotifers [1]): 25.6% | inhibition at 10 µM (Mixed cortical cells [2]): 20.6% | Activity [3]: 7.8 nM | inhibition at 10 µM (Mixed cortical cells [4]): 25% | Activity [7]: 18.2 nM | inhibition at 10 µM (Mixed cortical cells [5]): 24.2% | survival at 10 µM (Rotifers [6]): 18.7%

Cc1c(C)c2c(c(C)c1O)CCC(C)(C(=O)O)O2 (configuration not stated) [TROLOX]
survival at 10 µM (Rotifers [1]): 13% | inhibition at 10 µM (Mixed cortical cells [2]): 16.8% | Activity [3]: 93.4 nM | inhibition at 10 µM (Mixed cortical cells [4]): 22.2% | Activity [7]: 87.3 nM | inhibition at 10 µM (Mixed cortical cells [5]): 15.5% | survival at 10 µM (Rotifers [6]): 13.1%
